# Test results as given in ChEMBL document CHEMBL3804761, “Synthesis of a stable and orally bioavailable englerin analogue” (Bioorg Med Chem Lett, 2016).
# Assays:
# Format in all cases: functional
# [1] = system: ACHN; experiment: Growth inhibition of human ACHN cells assessed as cell growth at 10 uM incubated for 48 hrs by sulforhodamine B assay relative to control; settings: read-out: Activity
# Summary of the method: (§1)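 Run in the standard NCI 60-cell-line screen. Cells were exposed to drug for two days, and the read-out was sulforhodamine B staining. Compound was tested at a single final concentration of 10 µM in every line, and results are reported as growth percent.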
# [2] = system: NCI-H460; experiment: Growth inhibition of human NCI-H460 cells assessed as cell growth at 10 uM incubated for 48 hrs by sulforhodamine B assay relative to control; settings: NCI-H460, 48 h, read-out: Activity; summary of the method: as §1
# [3] = Growth inhibition of human BT549 cells assessed as cell growth at 10 uM incubated for 48 hrs by sulforhodamine B assay relative to control; settings: BT-549, 48 h, read-out: Activity; summary of the method: as §1
# [4] = system: KM12; experiment: Growth inhibition of human KM12 cells incubated for 48 hrs by sulforhodamine B assay; settings: KM12, 48 h; for TGI: read-out: pTGI (converted)
# Summary of the method: (§2)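 NCI 60-cell-line panel, standard protocol. Cells exposed to compound for two days, growth read by sulforhodamine B staining. Tested at five 10-fold dilutions, top concentration 100 µM, to give dose-response curves.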
# [5] = Growth inhibition of human SNB75 cells assessed as cell growth at 10 uM incubated for 48 hrs by sulforhodamine B assay relative to control; settings: SNB-75, 48 h, read-out: Activity; summary of the method: as §1
# [6] = system: SR; experiment: Growth inhibition of human SR cells incubated for 48 hrs by sulforhodamine B assay; settings: for TGI: read-out: pTGI (converted)
# Summary of the method: (§3)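 Tested in the standard NCI 60-cell-line protocol with two-day drug exposure and a sulforhodamine B endpoint. Compounds were first screened at a single final concentration of 10 µM, reported as growth percent. They were then run as five 10-fold dilutions starting from a high concentration of 100 µM to give dose-response curves.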
# [7] = Growth inhibition of human OVCAR5 cells incubated for 48 hrs by sulforhodamine B assay; settings: OVCAR-5, 48 h; for TGI: read-out: pTGI (converted); summary of the method: as §2
# [8] = system: NCI/ADR-RES; experiment: Growth inhibition of human NCI/ADR-RES cells incubated for 48 hrs by sulforhodamine B assay; settings: for TGI: read-out: pTGI (converted); summary of the method: as §2
# [9] = Growth inhibition of human HCT15 cells incubated for 48 hrs by sulforhodamine B assay; settings: HCT-15, 48 h; for TGI: read-out: pTGI (converted); summary of the method: as §2
# [10] = system: U-251; experiment: Growth inhibition of human U251 cells assessed as cell growth at 10 uM incubated for 48 hrs by sulforhodamine B assay relative to control; settings: U-251, 48 h, read-out: Activity
# Summary of the method: (§4)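 NCI 60-cell line standard protocol, one-dose screen: single final concentration 10 µM, 2-day drug exposure, sulforhodamine B (SRB) endpoint; read-out is growth percent relative to untreated control.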
# [11] = system: M14; experiment: Growth inhibition of human M14 cells incubated for 48 hrs by sulforhodamine B assay; settings: M14, 48 h; for TGI: read-out: pTGI (converted); summary of the method: as §2
# [12] = system: CCRF-CEM; experiment: Growth inhibition of human CCRF-CEM cells incubated for 48 hrs by sulforhodamine B assay; settings: for CC50: read-out: pLC50 (the source's name) (converted); for TGI: read-out: pTGI (converted); summary of the method: as §2
# [13] = system: NCI-H23; experiment: Growth inhibition of human NCI-H23 cells assessed as cell growth at 10 uM incubated for 48 hrs by sulforhodamine B assay relative to control; settings: NCI-H23, 48 h, read-out: Activity; summary of the method: as §1
# [14] = system: MCF7; experiment: Growth inhibition of human MCF7 cells incubated for 48 hrs by sulforhodamine B assay; settings: MCF7, 48 h; for CC50: read-out: pLC50 (the source's name) (converted); for TGI: read-out: pTGI (converted); summary of the method: as §2
# [15] = Growth inhibition of human UACC62 cells assessed as cell growth at 10 uM incubated for 48 hrs by sulforhodamine B assay relative to control; settings: UACC-62, 48 h, read-out: Activity; summary of the method: as §4
# [16] = Growth inhibition of human HOP92 cells incubated for 48 hrs by sulforhodamine B assay; settings: HOP-92, 48 h; for TGI: read-out: pTGI (converted); summary of the method: as §2
# [17] = system: A498; experiment: Growth inhibition of human A498 cells incubated for 48 hrs by sulforhodamine B assay; settings: A498, 48 h; for TGI: read-out: pTGI (converted)
# [18] = Growth inhibition of human RPMI8226 cells incubated for 48 hrs by sulforhodamine B assay; settings: RPMI-8226, 48 h; for CC50: read-out: pLC50 (the source's name) (converted); for TGI: read-out: pTGI (converted); summary of the method: as §2
# [19] = Growth inhibition of human SW620 cells assessed as cell growth at 10 uM incubated for 48 hrs by sulforhodamine B assay relative to control; settings: SW-620, 48 h, read-out: Activity; summary of the method: as §1
# [20] = system: MDA-MB-231; experiment: Growth inhibition of human MDA-MB-231 cells incubated for 48 hrs by sulforhodamine B assay; settings: MDA-MB-231, 48 h; for CC50: read-out: pLC50 (the source's name) (converted); for TGI: read-out: pTGI (converted); summary of the method: as §2
# [21] = system: NCI-H23; experiment: Growth inhibition of human NCI-H23 cells incubated for 48 hrs by sulforhodamine B assay; settings: NCI-H23, 48 h; for TGI: read-out: pTGI (converted); summary of the method: as §2
# [22] = system: A549; experiment: Growth inhibition of human A549/ATCC cells assessed as cell growth at 10 uM incubated for 48 hrs by sulforhodamine B assay relative to control; settings: A549, 48 h, read-out: Activity; summary of the method: as §1
# [23] = system: U-251; experiment: Growth inhibition of human U251 cells incubated for 48 hrs by sulforhodamine B assay; settings: U-251, 48 h; for TGI: read-out: pTGI (converted); summary of the method: as §3
# [24] = system: Malme-3M; experiment: Growth inhibition of human MALME-3M cells assessed as cell growth at 10 uM incubated for 48 hrs by sulforhodamine B assay relative to control; settings: read-out: Activity; summary of the method: as §1
# [25] = system: MDA-MB-231; experiment: Growth inhibition of human MDA-MB-231 cells assessed as cell growth at 10 uM incubated for 48 hrs by sulforhodamine B assay relative to control; settings: MDA-MB-231, 48 h, read-out: Activity; summary of the method: as §1
# [26] = Growth inhibition of human IGROV1 cells incubated for 48 hrs by sulforhodamine B assay; settings: IGROV-1, 48 h; for CC50: read-out: pLC50 (the source's name) (converted); for TGI: read-out: pTGI (converted); summary of the method: as §2
# [27] = system: NCI-H522; experiment: Growth inhibition of human NCI-H522 cells incubated for 48 hrs by sulforhodamine B assay; settings: NCI-H522, 48 h; for TGI: read-out: pTGI (converted); summary of the method: as §2
# [28] = system: 786-0; experiment: Growth inhibition of human 786-0 cells assessed as cell growth at 10 uM incubated for 48 hrs by sulforhodamine B assay relative to control; settings: 786-0, 48 h, read-out: Activity; summary of the method: as §1
# [29] = system: A549; experiment: Growth inhibition of human A549/ATCC cells incubated for 48 hrs by sulforhodamine B assay; settings: A549, 48 h; for TGI: read-out: pTGI (converted); summary of the method: as §2
smiles,measurement,setting,value
CC(C)[C@@]12C[C@@H](NC(=O)CO)[C@@](C)(O1)[C@@H]1CC[C@@H](C)[C@H]1[C@@H]2OC(=O)c1ccc2ccccc2c1,growth at 10 µM,[1],8.4%
same,growth at 10 µM,[2],92.6%
same,growth at 10 µM,[3],70.2%
same,GI50,[4],17.4 µM
same,LC50,[4],61.7 µM
same,TGI,[4],32.4 µM
same,growth at 10 µM,[5],72.7%
same,GI50,[6],17.8 µM
same,LC50,[6],81.3 µM
same,TGI,[6],38 µM
same,GI50,[7],15.5 µM
same,LC50,[7],55 µM
same,TGI,[7],28.8 µM
same,GI50,[8],11 µM
same,LC50,[8],57.5 µM
same,TGI,[8],25.1 µM
same,GI50,[9],16.6 µM
same,LC50,[9],61.7 µM
same,TGI,[9],31.6 µM
same,growth at 10 µM,[10],79.3%
same,GI50,[11],16.6 µM
same,LC50,[11],58.9 µM
same,TGI,[11],31.6 µM
same,GI50,[12],15.8 µM
same,CC50,[12],75.9 µM
same,TGI,[12],34.7 µM
same,growth at 10 µM,[13],80.2%
same,GI50,[14],15.8 µM
same,CC50,[14],72.4 µM
same,TGI,[14],33.9 µM
same,growth at 10 µM,[15],85%
same,GI50,[16],9.33 µM
same,LC50,[16],52.5 µM
same,TGI,[16],22.9 µM
same,LC50,[17],29.5 µM
same,GI50,[17]; read-out: GI50,1.62 µM
same,GI50,[17]; read-out: pGI50 (converted),1.62 µM
same,TGI,[17],6.31 µM
same,GI50,[18],14.5 µM
same,CC50,[18],85.1 µM
same,TGI,[18],35.5 µM
same,growth at 10 µM,[19],96.2%
same,GI50,[20],15.1 µM
same,CC50,[20],67.6 µM
same,TGI,[20],32.4 µM
same,GI50,[21],14.1 µM
same,LC50,[21],57.5 µM
same,TGI,[21],28.2 µM
same,growth at 10 µM,[22],81%
same,GI50,[23],16.2 µM
same,LC50 (concentration giving 50% net cell kill),[23],56.2 µM
same,TGI,[23],30.2 µM
same,growth at 10 µM,[24],85.3%
same,growth at 10 µM,[25],101%
same,GI50,[26],17.8 µM
same,CC50,[26],61.7 µM
same,TGI,[26],33.1 µM
same,GI50,[27],15.5 µM
same,LC50,[27],56.2 µM
same,TGI,[27],29.5 µM
same,growth at 10 µM,[28],85%
same,GI50,[29],14.8 µM
same,LC50,[29],63.1 µM
same,TGI,[29],30.2 µM
C/C(=C\C(=O)O[C@H]1[C@@H]2[C@H](C)CC[C@H]2[C@]2(C)O[C@@]1(C(C)C)C[C@H]2NC(=O)CO)c1ccccc1,growth at 10 µM,[1],27.9%
same,growth at 10 µM,[2],106%
same,growth at 10 µM,[3],117%
same,GI50,[4],33.9 µM
same,LC50,[4],> 100 µM
same,TGI,[4],> 100 µM
same,growth at 10 µM,[5],102%
same,GI50,[6],26.3 µM
same,LC50,[6],> 100 µM
same,TGI,[6],74.1 µM
same,GI50,[7],70.8 µM
same,LC50,[7],> 100 µM
same,TGI,[7],> 100 µM
same,GI50,[8],7.94 µM
same,LC50,[8],> 100 µM
same,TGI,[8],69.2 µM
same,GI50,[9],34.7 µM
same,LC50,[9],> 100 µM
same,TGI,[9],> 100 µM
same,growth at 10 µM,[10],91.8%
same,GI50,[11],44.7 µM
same,LC50,[11],> 100 µM
same,TGI,[11],> 100 µM
same,GI50,[12],25.1 µM
same,CC50,[12],> 100 µM
same,TGI,[12],77.6 µM
same,growth at 10 µM,[13],97.7%
same,GI50,[14],27.5 µM
same,CC50,[14],> 100 µM
same,TGI,[14],> 100 µM
same,growth at 10 µM,[15],102%
same,GI50,[16],21.9 µM
same,LC50,[16],> 100 µM
same,TGI,[16],81.3 µM
same,LC50,[17],23.4 µM
same,GI50,[17]; read-out: GI50,1.15 µM
same,GI50,[17]; read-out: pGI50 (converted),1.15 µM
same,TGI,[17],4.27 µM
same,GI50,[18],19.5 µM
same,CC50,[18],> 100 µM
same,TGI,[18],56.2 µM
same,growth at 10 µM,[19],103%
same,GI50,[20],38 µM
same,CC50,[20],> 100 µM
same,TGI,[20],> 100 µM
same,GI50,[21],38.9 µM
same,LC50,[21],> 100 µM
same,TGI,[21],> 100 µM
same,growth at 10 µM,[22],84.1%
same,GI50,[23],43.7 µM
same,LC50 (concentration giving 50% net cell kill),[23],> 100 µM
same,TGI,[23],> 100 µM
same,growth at 10 µM,[24],95.9%
same,growth at 10 µM,[25],99.6%
same,GI50,[26],> 100 µM
same,CC50,[26],> 100 µM
same,TGI,[26],> 100 µM
same,GI50,[27],27.5 µM
same,LC50,[27],> 100 µM
same,TGI,[27],81.3 µM
same,growth at 10 µM,[28],93.5%
same,GI50,[29],47.9 µM
same,LC50,[29],> 100 µM
same,TGI,[29],> 100 µM
